# Read-outs that look alike come from different tables or passages of the source.
# Tests used:
# [1] = system: KNS42 cells (paediatric GBM); test: KNS42 cell proliferation assay; format: cell-based; conditions: Homo sapiens, KNS-42, 72 h, read-out: KNS42 prolif., IC50
# Summary of the method: (§1)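 Human cells were kept at 37 °C, 5% CO2 with pen/strep in RPMI/10% FBS (KNS42, BT-12, BT-16), EMEM/10% FBS (DAOY) or DMEM/15% FBS (HFF1). Seeding was 2000 cells/well (KNS42 4000), followed by overnight attachment. Compound medium (0.5, 1, 2.5, 5, 7.5, 10) or 0.1% DMSO control was then applied for 72 h. MTT absorbance was read at 570/600 nm, background subtracted, and IC50 calculated.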
# M. tb H37Rv strain [2] = test: Anti-TB activity, microplate alamarBlue assay; format: cell-based, Mycobacterium tuberculosis; conditions: H37Rv MIC values converted to μM; for H37Rv, MIC: MABA; for MIC: Mycobacterium tuberculosis, H37RV, read-out: H37Rv, MIC, MABA
# Summary of the method: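 Whole-cell M. tuberculosis H37Rv growth inhibition by microplate alamarBlue assay. MIC is the lowest concentration giving at least 90% reduction of bacterial growth, averaged over three individual measurements. It was then converted to molar units. Front-line anti-TB drugs served as positive controls.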
# [3] = system: DAOY cells (medulloblastoma); test: DAOY cell proliferation assay; format: cell-based; conditions: Homo sapiens, 72 h, read-out: DAOY prolif., IC50
# Summary of the method: as §1
# [4] = system: HFF1 non-neoplastic human fibroblasts; test: HFF1 cell viability assay; format: cell-based; conditions: HFF-1, 72 h, read-out: HFF1 viability, IC50
# Summary of the method: (§2)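 Cultures were grown at 37 °C, 5% CO2 with pen/strep in RPMI/10% FBS (BT-12, BT-16), EMEM/10% FBS (DAOY) or DMEM/15% FBS (HFF1). Cells were plated at 2000 per well and incubated overnight. They were then exposed for 72 h to test compound (0.5–10, six levels) or 0.1% DMSO medium. PrestoBlue fluorescence was read at 560/590 nm, background removed, and IC50 derived.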
# BT16 cells (AT/RT) [5] = test: BT16 cell viability assay; format: cell-based; conditions: Homo sapiens, BT-16, 72 h, read-out: BT16 viability, IC50
# Summary of the method: as §2
# BT12 cells (AT/RT) [6] = test: BT12 cell viability assay; format: cell-based; conditions: Homo sapiens, BT-12, 72 h, read-out: BT12 viability, IC50
# Summary of the method: as §2
# [7] = system: DAOY cells (medulloblastoma); test: DAOY cell viability assay; format: cell-based; conditions: Homo sapiens, 72 h, read-out: DAOY viability, IC50
# Summary of the method: as §2
# BT16 cells (AT/RT) [8] = test: BT16 cell proliferation assay; format: cell-based; conditions: Homo sapiens, BT-16, 72 h, read-out: BT16 prolif., IC50
# Summary of the method: as §1
# BT12 cells (AT/RT) [9] = test: BT12 cell proliferation assay; format: cell-based; conditions: Homo sapiens, BT-12, 72 h, read-out: BT12 prolif., IC50
# Summary of the method: as §1
# [10] = system: HFF1 non-neoplastic human fibroblasts; test: HFF1 cell proliferation assay; format: cell-based; conditions: HFF-1, 72 h, read-out: HFF1 prolif., IC50
# Summary of the method: as §1
# Vero cells = test: Cytotoxicity against Vero cells; format: cell-based; conditions: SI = IC50(Vero)/MIC(H37Rv)
# M. tb H37Rv strain [11] = conditions: cited from earlier work
# healthy cells = conditions: read-out: Cytotoxicity to healthy cells, IC50; cited from earlier work
# [12] = target: cannabinoid receptor 2 (CB2); conditions: read-out: CB2 agonistic activity, EC50; cited from earlier work
# human THP-1 cells = conditions: cited from earlier work
# [13] = system: spleen tyrosine kinase (SYK) gene; test: Transcriptional analysis of KNS42 cells, SYK expression; format: cell-based, human; conditions: 10 μM, 72 hours, versus untreated, p < 0.05
# Summary of the method: (§3)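 KNS42 cells in RPMI/10% FBS with pen/strep, 37 °C, 5% CO2, were treated with test compound at 10 for 72 h. Cells were PBS-washed, scraped and pelleted. RNA was TRIzol-extracted, resuspended in DEPC water and quantified by Qubit broad-range assay. Samples underwent DNBSEQ eukaryotic stranded transcriptome resequencing to determine differential expression.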
# KNS42 cells = test: Transcriptional analysis of KNS42 cells, differential gene expression; format: cell-based, human; conditions: 10 μM, 72 hours, fold change ≥ 8, P < 0.05
# Summary of the method: as §3
# [14] = system: carbonic anhydrase 9 (CA9) gene; test: Transcriptional analysis of KNS42 cells, CA9 expression; format: cell-based, human; conditions: 10 μM, 72 hours, versus untreated, p < 0.01
# Summary of the method: as §3
smiles,measurement,setting,value
"O=C(NC12CC3CC(CC(C3)C1)C2)c1ccc(NC(=O)c2cc3c(F)cc(F)cc3[nH]2)cc1 [Compound 20, N-(4-((Adamantan-1-yl)carbamoyl)phenyl)-4,6-difluoro-1H-indole-2-carboxamide]",IC50,[1],> 10 µM
same,"H37Rv, MIC",M. tb H37Rv strain [2],>71 µM
same,MIC,M. tb H37Rv strain [2],> 71 µM
"O=C(NCc1ccccc1)c1cc2c(F)cc(F)cc2[nH]1 [Compound 9a, N-Benzyl-4,6-difluoro-1H-indole-2-carboxamide]",IC50,[1],9.85 µM
same,IC50,[3],> 10 µM
same,IC50,[4],119 µM
same,IC50,BT16 cells (AT/RT) [5],1.81 µM
same,IC50,BT12 cells (AT/RT) [6],0.89 µM
same,"H37Rv, MIC",M. tb H37Rv strain [2],>112 µM
same,MIC,M. tb H37Rv strain [2],> 112 µM
same,IC50,[7],> 10 µM
same,IC50,BT16 cells (AT/RT) [8],6.06 µM
same,IC50,BT12 cells (AT/RT) [9],7.44 µM
same,IC50,[10],65 µM
"Cc1ccc2[nH]c(C(=O)NC(C)C34CC5CC(CC(C5)C3)C4)cc2c1 (centres unmarked) [Compound 8d, N-(1-(Adamantan-1-yl)ethyl)-5-methyl-1H-indole-2-carboxamide]",IC50,[1],> 10 µM
same,MIC,M. tb H37Rv strain [2],2.97 µM
"CC(NC(=O)c1cc2c(Cl)cc(Cl)cc2[nH]1)C12CC3CC(CC(C3)C1)C2 (centres unmarked) [Compound 8g, N-(1-(Adamantan-1-yl)ethyl)-4,6-dichloro-1H-indole-2-carboxamide]",IC50,[1],> 10 µM
same,MIC,M. tb H37Rv strain [2],0.32 µM
same,SI (selectivity index),Vero cells,128
"NNC(=O)c1ccncc1 [INH, isoniazid]","H37Rv, MIC",M. tb H37Rv strain [11],0.04 (ref. [6]) μg mL^−1
"Cc1cc(C)c2cc(C(=O)NC34CC5CC(CC(C5)C3)C4)[nH]c2c1 [Compound 2, N-(1-adamantyl)-4,6-dimethylindole-2-carboxamide]",IC50,healthy cells,> 200 µM
same,MIC,M. tb H37Rv strain [11],0.012 µM
"COc1ccc2[nH]c(C(=O)NC(C)C34CC5CC(CC(C5)C3)C4)cc2c1 (centres unmarked) [Compound 8c, N-(1-(Adamantan-1-yl)ethyl)-5-methoxy-1H-indole-2-carboxamide]",IC50,[1],> 10 µM
same,"H37Rv, MIC",M. tb H37Rv strain [2],5.67 µM
same,MIC,M. tb H37Rv strain [2],< 6 µM
"O=C(NC(=O)c1cc2c(F)cc(F)cc2[nH]1)c1cccc(F)c1 [Compound 11a, 4,6-Difluoro-N-(3-fluorobenzoyl)-1H-indole-2-carboxamide]",IC50,[1],> 10 µM
same,"H37Rv, MIC",M. tb H37Rv strain [2],>101 µM
same,MIC,M. tb H37Rv strain [2],> 96 µM
"CC(NC(=O)c1cc2ccccc2[nH]1)C12CC3CC(CC(C3)C1)C2 (centres unmarked) [Compound 8a, N-(1-(Adamantan-1-yl)ethyl)-1H-indole-2-carboxamide]",IC50,[1],> 10 µM
same,MIC,M. tb H37Rv strain [2],6.2 µM
same,"H37Rv, MIC",M. tb H37Rv strain [11],> 15.5 µM
"CC(NC(=O)c1cc2ccc(Br)cc2[nH]1)C12CC3CC(CC(C3)C1)C2 (centres unmarked) [Compound 8f, N-(1-(Adamantan-1-yl)ethyl)-6-bromo-1H-indole-2-carboxamide]",IC50,[1],> 10 µM
same,MIC,M. tb H37Rv strain [2],0.62 µM
same,SI (selectivity index),Vero cells,64
"CC[C@@H](CO)NCCN[C@@H](CC)CO [EMB, ethambutol]","H37Rv, MIC",M. tb H37Rv strain [11],1 (ref. [6]) μg mL^−1
"O=C(NC(=O)c1cc2c(F)cc(F)cc2[nH]1)c1cccc(Cl)c1 [Compound 11b, N-(3-Chlorobenzoyl)-4,6-difluoro-1H-indole-2-carboxamide]",IC50,[1],> 10 µM
same,"H37Rv, MIC",M. tb H37Rv strain [2],>96 µM
"O=C(NC12CC3CC(CC(C3)C1)C2)c1cc2ccccc2[nH]1 [Compound 3, N-(1-adamantyl)-indole-2-carboxamide]",EC50,[12],0.98 µM
same,IC50,[1],> 10 µM
same,Cytotoxicity against human THP-1 cells,human THP-1 cells,non-cytotoxic up to 50
"COc1cccc2[nH]c(C(=O)NC(C)C34CC5CC(CC(C5)C3)C4)cc12 (centres unmarked) [Compound 8b, N-(1-(Adamantan-1-yl)ethyl)-4-methoxy-1H-indole-2-carboxamide]",IC50,[1],> 10 µM
"O=C(c1cc2c(F)cc(F)cc2[nH]1)N1CCN(C(=O)C23CC4CC(CC(C4)C2)C3)CC1 [Compound 15, (Adamantan-1-yl)(4-(4,6-difluoro-1H-indole-2-carbonyl)piperazin-1-yl)methanone]",Downregulation of SYK expression,[13],9 fold
same,IC50,[1],6.62 µM
same,IC50,[3],> 10 µM
same,IC50,[4],19.4 µM
same,IC50,BT16 cells (AT/RT) [5],5.89 µM
same,IC50,BT12 cells (AT/RT) [6],3.16 µM
same,Number of genes with downregulated expression,KNS42 cells,9 genes
same,"H37Rv, MIC",M. tb H37Rv strain [2],>75 µM
same,IC50,[7],> 10 µM
same,IC50,BT16 cells (AT/RT) [8],> 10 µM
same,Downregulation of CA9 expression,[14],15 fold
same,IC50,BT12 cells (AT/RT) [9],> 10 µM
same,IC50,[10],17.4 µM
"O=C(NNc1ccccc1)c1cc2c(F)cc(F)cc2[nH]1 [Compound 9b, 4,6-Difluoro-N′-phenyl-1H-indole-2-carbohydrazide]",IC50,[1],> 10 µM
same,"H37Rv, MIC",M. tb H37Rv strain [2],>111 µM
same,MIC,M. tb H37Rv strain [2],> 96 µM
"CC(NC(=O)c1cc2cc(Cl)ccc2[nH]1)C12CC3CC(CC(C3)C1)C2 (centres unmarked) [Compound 8e, N-(1-(Adamantan-1-yl)ethyl)-5-chloro-1H-indole-2-carboxamide]",IC50,[1],> 10 µM
"CC(NC(=O)c1cc2c(F)cc(F)cc2[nH]1)C12CC3CC(CC(C3)C1)C2 (centres unmarked) [Compound 8h, N-(1-(Adamantan-1-yl)ethyl)-4,6-difluoro-1H-indole-2-carboxamide]",IC50,[1],> 10 µM
"O=C(c1cc2c(F)cc(F)cc2[nH]1)N1CCNCC1 [Compound 14, (4,6-Difluoro-1H-indol-2-yl)(piperazin-1-yl)methanone]",IC50,[1],> 10 µM
same,"H37Rv, MIC",M. tb H37Rv strain [2],>121 µM
same,MIC,M. tb H37Rv strain [2],> 121 µM

# From publication PMC9029315 (RSC Advances, 2021)
